pEC50, pKi: −log10 of the molar value. Activity calls are given as the source filed them. The rule behind the calls is not given here.
Legend:
[1] = target: Metabotropic glutamate receptor 8 (Homo sapiens, UniProt O00222); assay: Agonist activity at human mGluR8 assessed as effect on cAMP production in RGT cells; format: functional, cell-based
Procedure, shortened: (§1)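 cAMP second-messenger responses measured in RGT cells. These are non-neuronal AV12-664 cells coexpressing the glutamate transporter GLAST, to minimize glutamate activity, plus the recombinant human receptor (mGlu2, mGlu3 or mGlu8). Agonist EC50 determined.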

[2] = Plasma concentration in Fischer 344 rat at 10 mg/kg, po after 16 hrs; format: ADME, organism-based; design: dose 10 mg/kg, route oral
Procedure, shortened: (§2)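 Plasma levels in fasted male Fischer 344 rats after a 10 mg/kg oral dose in pH 7 water (NaOH), quantified by positive-ion electrospray LC/MS/MS. Main protocol sampled at 0.08/0.25–24 h, n=3 rats per time point. A variant oral-only arm used n=6 rats with samples at 0.5, 1, 2, 3, 4 and 6 h.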

[3] = Tmax in Fischer 344 rat at 10 mg/kg, iv; format: ADME, organism-based; design: dose 10 mg/kg, route intravenous; conditions: in vivo
Procedure, shortened: (§3)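 Male Fischer 344 rats fasted overnight, food returned 4 h post dose, water ad libitum. Doses were in water brought to pH 7 with NaOH, given i.v. (2.5 or 10 mg/kg) or p.o. (10 mg/kg). Nine rats per dose group, three per time point, with blood taken over 0.08–24 h. Plasma measured by LC/MS/MS.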

[4] = Plasma concentration in Fischer 344 rat at 10 mg/kg, po after 8 hrs; format: ADME, organism-based; design: dose 10 mg/kg, route oral; procedure, shortened: as §2
[5] = tested on: Rattus norvegicus; assay: Reduction of PCP-induced ambulations in Sprague-Dawley rat at 10 mg/kg, po; format: functional; design: scale not given: the % may be the effect or the level left
Procedure, shortened: (§4)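 Male Sprague-Dawley rats (225-274 g) fasted 12-18 h and habituated 30 min to the test cage. Test drug or vehicle was given orally 2 h before PCP (5 mg/kg s.c.) or 0.9% NaCl. Horizontal photobeam breaks were counted over 60 min, n=8-13 per group.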

[6] = tested on: Rattus norvegicus; assay: Plasma concentration in Fischer 344 rat at 10 mg/kg, po after 1 hrs; format: ADME, organism-based; design: dose 10 mg/kg, route oral; conditions: in vivo; procedure, shortened: as §2
[7] = target: T1, Metabotropic glutamate receptor 3 (Homo sapiens, UniProt Q14832); assay: Displacement of [3H]LY341495 from human recombinant mGluR3 in RGT cells; format: cell-based
Procedure, shortened: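 Radioligand binding on membranes carrying recombinant human mGlu2 or mGlu3, displacing the antagonist [3H]LY341495. Ki was calculated from IC50 by the Cheng-Prusoff equation. Values are the mean of at least three separate experiments.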

[8] = tested on: Rattus norvegicus; assay: Cmax in Fischer 344 rat at 10 mg/kg, iv; format: ADME, organism-based; design: dose 10 mg/kg, route intravenous; conditions: in vivo; procedure, shortened: as §3
[9] = Oral bioavailability in Fischer 344 rat at 10 mg/kg, po; format: ADME, organism-based; conditions: in vivo; procedure, shortened: as §3
[10] = tested on: Rattus norvegicus; assay: Plasma concentration in Fischer 344 rat at 10 mg/kg, po after 6 hrs; format: ADME, organism-based; design: dose 10 mg/kg, route oral; conditions: in vivo; procedure, shortened: as §2
[11] = tested on: Rattus norvegicus; assay: Plasma concentration in Fischer 344 rat at 10 mg/kg, po after 4 hrs; format: ADME, organism-based; design: dose 10 mg/kg, route oral; conditions: in vivo; procedure, shortened: as §2
[12] = tested on: Rattus norvegicus; assay: Plasma concentration in Fischer 344 rat at 10 mg/kg, po after 3 hrs; format: ADME, organism-based; design: dose 10 mg/kg, route oral; conditions: in vivo; procedure, shortened: as §2
[13] = tested on: Rattus norvegicus; assay: Plasma concentration in Fischer 344 rat at 10 mg/kg, po after 0.5 hrs; format: ADME, organism-based; design: dose 10 mg/kg, route oral; conditions: in vivo; procedure, shortened: as §2
[14] = tested on: Rattus norvegicus; assay: (§5) AUC (0-24h) in Fischer 344 rat at 10 mg/kg, po; format: ADME, organism-based, Plasma; design: time < 24 hr, dose 10 mg/kg, route oral; conditions: rat, in vivo, 24 h; procedure, shortened: as §3
[15] = tested on: Rattus norvegicus; assay: Reduction of PCP-induced ambulations in Sprague-Dawley rat at 3 mg/kg, po; format: functional; design: scale not given: the % may be the effect or the level left; procedure, shortened: as §4
[16] = Plasma concentration in rat at 10 mg/kg, po after 24 hrs; format: ADME, organism-based; design: dose 10 mg/kg, route oral; procedure, shortened: as §2
[17] = target: Metabotropic glutamate receptor 2 (Homo sapiens, UniProt Q14416); assay: Agonist activity at human mGluR2 assessed as effect on cAMP production in RGT cells; format: functional, cell-based; procedure, shortened: as §1
[18] = tested on: Rattus norvegicus; assay: Cmax in Fischer 344 rat at 10 mg/kg, po; format: ADME, organism-based; design: dose 10 mg/kg, route oral; conditions: in vivo; procedure, shortened: as §3
[19] = (§6) Tmax in Fischer 344 rat at 10 mg/kg, po; format: ADME, organism-based; design: dose 10 mg/kg, route oral; conditions: Fischer 344, rat, in vivo; procedure, shortened: as §3
[20] = tested on: Rattus norvegicus; assay: Inhibition of PCP-induced ambulations in Sprague-Dawley rat after oral administration; format: functional; procedure, shortened: as §4
[21] = AUC (0-24h) in Fischer 344 rat at 10 mg/kg, iv; format: ADME, organism-based; design: time < 24 hr, dose 10 mg/kg, route intravenous; conditions: plasma; procedure, shortened: as §3
[22] = tested on: Rattus norvegicus; assay: Plasma concentration in Fischer 344 rat at 10 mg/kg, po after 2 hrs; format: ADME, organism-based; design: dose 10 mg/kg, route oral; conditions: in vivo; procedure, shortened: as §2
[23] = target: T1, Metabotropic glutamate receptor 3; assay: Agonist activity at human mGluR3 assessed as effect on cAMP production in RGT cells; format: functional, cell-based; procedure, shortened: as §1
[24] = target: Metabotropic glutamate receptor 4 (Homo sapiens) (UniProt Q14833); assay: Agonist activity at human mGluR4a assessed as effect on cAMP production in RGT cells upto 100 uM; format: functional, cell-based
Procedure, shortened: (§7)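 Compounds were tested at concentrations up to 100 µM for agonist or antagonist effects. Assays used RGT cells, which are AV12-664 cells coexpressing GLAST and recombinant human mGlu1a, mGlu5a, mGlu4a or mGlu7a.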

[25] = target: Metabotropic glutamate receptor 7 (Homo sapiens) (UniProt Q14831); assay: Agonist activity at human mGluR7a assessed as effect on cAMP production in RGT cells upto 100 uM; format: functional, cell-based; procedure, shortened: as §7
[26] = target: Metabotropic glutamate receptor 1 (Homo sapiens) (UniProt Q13255); assay: Antagonist activity against human mGluR1a assessed as effect on cAMP production in RGT cells upto 100 uM; format: functional, cell-based; procedure, shortened: as §7
[27] = target: Metabotropic glutamate receptor 7 (Homo sapiens) (UniProt Q14831); assay: Antagonist activity against human mGluR7a assessed as effect on cAMP production in RGT cells upto 100 uM; format: functional, cell-based; procedure, shortened: as §7
[28] = target: Metabotropic glutamate receptor 1 (Homo sapiens) (UniProt Q13255); assay: Agonist activity at human mGluR1a assessed as effect on cAMP production in RGT cells upto 100 uM; format: functional, cell-based; procedure, shortened: as §7
[29] = target: Metabotropic glutamate receptor 5 (Homo sapiens) (UniProt P41594); assay: Agonist activity at human mGluR5a assessed as effect on cAMP production in RGT cells upto 100 uM; format: functional, cell-based; procedure, shortened: as §7
[30] = target: Metabotropic glutamate receptor 5 (Homo sapiens) (UniProt P41594); assay: Antagonist activity against human mGluR5a assessed as effect on cAMP production in RGT cells upto 100 uM; format: functional, cell-based; procedure, shortened: as §7
[31] = target: Metabotropic glutamate receptor 4 (Homo sapiens) (UniProt Q14833); assay: Antagonist activity against human mGluR4a assessed as effect on cAMP production in RGT cells upto 100 uM; format: functional, cell-based; procedure, shortened: as §7
[32] = tested on: Rattus norvegicus; assay: as §6; format: ADME, organism-based; design: dose 10 mg/kg, route oral; conditions: rat, in vivo; procedure, shortened: as §3
[33] = Plasma concentration in Fischer 344 rat after 3 hrs; format: ADME, organism-based; procedure, shortened: as §2
[34] = Plasma concentration in Fischer 344 rat after 1 hr; format: ADME, organism-based; procedure, shortened: as §2
[35] = tested on: Rattus norvegicus; assay: AUC (0-24h) in Fischer 344 rat at 10 mg/kg, po; conditions: in vivo
[36] = Plasma concentration in Fischer 344 rat after 8 hrs; format: ADME, organism-based; procedure, shortened: as §2
[37] = tested on: Rattus norvegicus; assay: Cmax in Fischer 344 rat at 2.5 mg/kg, iv; format: ADME, organism-based; design: dose 2.5 mg/kg, route intravenous; conditions: in vivo; procedure, shortened: as §3
[38] = as §5; format: ADME, organism-based, Plasma; design: time < 24 hr, dose 10 mg/kg, route oral; conditions: Fischer 344, rat, plasma; procedure, shortened: as §3
[39] = AUC (0-24h) in Fischer 344 rat at 2.5 mg/kg, iv; format: ADME, organism-based; design: time < 24 hr, dose 2.5 mg/kg, route intravenous; conditions: plasma; procedure, shortened: as §3
[40] = Tmax in Fischer 344 rat at 2.5 mg/kg, iv; format: ADME, organism-based; design: dose 2.5 mg/kg, route intravenous; conditions: in vivo; procedure, shortened: as §3

T1 sequence (Q14832 whole entry): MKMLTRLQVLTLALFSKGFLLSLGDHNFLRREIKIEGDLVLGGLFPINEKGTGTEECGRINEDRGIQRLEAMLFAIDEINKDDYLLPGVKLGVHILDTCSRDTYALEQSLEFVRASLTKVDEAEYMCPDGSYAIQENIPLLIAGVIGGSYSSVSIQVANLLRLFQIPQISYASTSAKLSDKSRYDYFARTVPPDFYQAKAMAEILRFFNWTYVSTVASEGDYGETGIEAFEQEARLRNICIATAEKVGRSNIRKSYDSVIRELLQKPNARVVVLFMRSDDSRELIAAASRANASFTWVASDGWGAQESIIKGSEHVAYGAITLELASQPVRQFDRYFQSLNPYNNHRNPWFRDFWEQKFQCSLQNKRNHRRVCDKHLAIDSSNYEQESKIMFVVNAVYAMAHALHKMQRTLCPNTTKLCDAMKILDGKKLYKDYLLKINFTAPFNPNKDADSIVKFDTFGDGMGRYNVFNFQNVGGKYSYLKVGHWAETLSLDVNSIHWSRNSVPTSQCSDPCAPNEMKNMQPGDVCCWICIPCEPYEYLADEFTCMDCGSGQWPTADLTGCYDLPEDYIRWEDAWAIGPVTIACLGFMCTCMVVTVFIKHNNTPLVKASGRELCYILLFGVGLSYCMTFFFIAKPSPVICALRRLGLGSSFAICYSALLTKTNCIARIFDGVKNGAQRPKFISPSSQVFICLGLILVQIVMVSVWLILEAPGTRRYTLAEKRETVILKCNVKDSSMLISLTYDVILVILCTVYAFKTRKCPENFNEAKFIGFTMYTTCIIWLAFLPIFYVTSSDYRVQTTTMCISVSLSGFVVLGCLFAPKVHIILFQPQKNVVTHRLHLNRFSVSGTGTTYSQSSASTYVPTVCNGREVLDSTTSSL
Sequence of Metabotropic glutamate receptor 4 (Homo sapiens) (Q14833 whole entry): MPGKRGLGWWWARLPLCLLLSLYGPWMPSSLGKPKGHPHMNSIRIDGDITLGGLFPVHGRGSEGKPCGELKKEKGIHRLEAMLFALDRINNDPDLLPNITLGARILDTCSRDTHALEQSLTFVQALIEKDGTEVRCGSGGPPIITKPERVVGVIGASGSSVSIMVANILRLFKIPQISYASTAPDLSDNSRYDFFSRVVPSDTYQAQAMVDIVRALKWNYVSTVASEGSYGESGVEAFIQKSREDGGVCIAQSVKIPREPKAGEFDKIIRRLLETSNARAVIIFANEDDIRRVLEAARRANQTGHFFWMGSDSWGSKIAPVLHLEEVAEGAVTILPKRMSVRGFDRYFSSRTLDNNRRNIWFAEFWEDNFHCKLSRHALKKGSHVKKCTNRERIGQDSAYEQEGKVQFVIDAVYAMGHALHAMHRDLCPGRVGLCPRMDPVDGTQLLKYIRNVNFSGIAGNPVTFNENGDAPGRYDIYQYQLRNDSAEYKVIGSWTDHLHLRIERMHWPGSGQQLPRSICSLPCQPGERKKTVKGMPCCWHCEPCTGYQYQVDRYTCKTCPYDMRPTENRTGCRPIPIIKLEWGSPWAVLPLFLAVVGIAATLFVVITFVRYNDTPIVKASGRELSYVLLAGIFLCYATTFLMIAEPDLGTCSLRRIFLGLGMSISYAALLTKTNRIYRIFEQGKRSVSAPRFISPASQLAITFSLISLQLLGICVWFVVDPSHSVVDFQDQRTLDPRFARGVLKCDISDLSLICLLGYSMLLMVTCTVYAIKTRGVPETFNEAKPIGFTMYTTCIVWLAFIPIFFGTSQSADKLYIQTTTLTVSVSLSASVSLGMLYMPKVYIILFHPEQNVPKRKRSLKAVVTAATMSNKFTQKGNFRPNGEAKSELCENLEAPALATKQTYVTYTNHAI
Sequence of Metabotropic glutamate receptor 1 (Homo sapiens) (Q13255 19-1194 limits assumed): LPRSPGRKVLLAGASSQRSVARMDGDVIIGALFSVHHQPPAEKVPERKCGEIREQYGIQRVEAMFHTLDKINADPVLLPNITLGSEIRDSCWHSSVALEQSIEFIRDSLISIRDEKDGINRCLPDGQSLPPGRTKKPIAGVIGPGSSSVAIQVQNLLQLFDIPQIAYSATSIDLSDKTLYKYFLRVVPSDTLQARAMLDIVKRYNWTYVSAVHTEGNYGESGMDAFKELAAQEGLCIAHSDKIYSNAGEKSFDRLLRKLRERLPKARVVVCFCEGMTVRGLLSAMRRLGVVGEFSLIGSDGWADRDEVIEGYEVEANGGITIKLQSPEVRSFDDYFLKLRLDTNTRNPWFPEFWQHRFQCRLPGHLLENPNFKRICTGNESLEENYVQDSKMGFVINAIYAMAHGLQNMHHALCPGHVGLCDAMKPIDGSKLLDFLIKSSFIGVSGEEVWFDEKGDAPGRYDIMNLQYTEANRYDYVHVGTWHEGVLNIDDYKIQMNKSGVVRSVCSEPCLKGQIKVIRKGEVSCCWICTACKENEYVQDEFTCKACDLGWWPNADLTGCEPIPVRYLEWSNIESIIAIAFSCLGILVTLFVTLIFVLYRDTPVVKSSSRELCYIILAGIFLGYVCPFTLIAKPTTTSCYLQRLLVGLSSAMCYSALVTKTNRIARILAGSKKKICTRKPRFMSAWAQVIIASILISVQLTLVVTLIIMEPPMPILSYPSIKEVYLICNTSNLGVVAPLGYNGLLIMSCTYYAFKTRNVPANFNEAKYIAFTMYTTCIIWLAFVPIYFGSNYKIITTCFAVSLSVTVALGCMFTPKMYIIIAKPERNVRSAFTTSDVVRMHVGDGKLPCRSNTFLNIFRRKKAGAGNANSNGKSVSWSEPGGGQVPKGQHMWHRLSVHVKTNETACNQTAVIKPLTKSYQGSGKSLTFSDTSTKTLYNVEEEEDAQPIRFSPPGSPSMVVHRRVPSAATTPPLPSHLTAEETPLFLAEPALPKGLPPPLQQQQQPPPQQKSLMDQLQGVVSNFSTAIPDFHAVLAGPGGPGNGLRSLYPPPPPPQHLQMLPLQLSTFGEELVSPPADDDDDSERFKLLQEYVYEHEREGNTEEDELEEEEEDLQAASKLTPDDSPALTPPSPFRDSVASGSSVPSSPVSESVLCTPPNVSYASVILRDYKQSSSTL
Sequence of Metabotropic glutamate receptor 5 (Homo sapiens) (P41594 21-1212 limits assumed): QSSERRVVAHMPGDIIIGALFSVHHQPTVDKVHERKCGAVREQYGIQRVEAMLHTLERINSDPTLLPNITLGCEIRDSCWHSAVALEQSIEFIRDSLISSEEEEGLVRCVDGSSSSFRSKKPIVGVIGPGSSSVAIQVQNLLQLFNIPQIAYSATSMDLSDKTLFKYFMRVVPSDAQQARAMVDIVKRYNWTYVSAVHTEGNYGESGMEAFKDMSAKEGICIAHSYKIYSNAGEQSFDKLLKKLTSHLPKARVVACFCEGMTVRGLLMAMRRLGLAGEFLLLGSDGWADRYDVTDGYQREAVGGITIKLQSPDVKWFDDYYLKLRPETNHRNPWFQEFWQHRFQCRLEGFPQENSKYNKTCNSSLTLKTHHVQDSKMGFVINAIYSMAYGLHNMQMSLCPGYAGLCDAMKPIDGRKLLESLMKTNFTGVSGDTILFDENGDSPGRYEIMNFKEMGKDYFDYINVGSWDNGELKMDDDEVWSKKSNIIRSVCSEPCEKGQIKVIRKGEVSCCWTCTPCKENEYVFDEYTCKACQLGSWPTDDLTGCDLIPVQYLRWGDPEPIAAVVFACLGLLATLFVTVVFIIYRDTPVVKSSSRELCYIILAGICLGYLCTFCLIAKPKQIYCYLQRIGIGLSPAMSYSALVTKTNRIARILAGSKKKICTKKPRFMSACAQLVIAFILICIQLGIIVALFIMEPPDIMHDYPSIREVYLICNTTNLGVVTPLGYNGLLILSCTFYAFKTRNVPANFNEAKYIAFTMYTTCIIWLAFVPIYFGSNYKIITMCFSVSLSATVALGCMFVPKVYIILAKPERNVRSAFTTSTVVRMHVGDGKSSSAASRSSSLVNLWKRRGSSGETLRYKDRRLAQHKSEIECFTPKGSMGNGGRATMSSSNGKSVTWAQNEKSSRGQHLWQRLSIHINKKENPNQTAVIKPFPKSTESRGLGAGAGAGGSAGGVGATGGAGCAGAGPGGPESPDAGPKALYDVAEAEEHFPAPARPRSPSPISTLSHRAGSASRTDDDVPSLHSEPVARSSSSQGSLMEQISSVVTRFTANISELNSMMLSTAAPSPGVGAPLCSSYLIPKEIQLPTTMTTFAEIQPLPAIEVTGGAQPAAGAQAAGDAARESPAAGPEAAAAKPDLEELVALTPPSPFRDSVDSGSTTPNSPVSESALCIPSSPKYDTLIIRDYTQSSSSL
Sequence of Metabotropic glutamate receptor 7 (Homo sapiens) (Q14831 whole entry): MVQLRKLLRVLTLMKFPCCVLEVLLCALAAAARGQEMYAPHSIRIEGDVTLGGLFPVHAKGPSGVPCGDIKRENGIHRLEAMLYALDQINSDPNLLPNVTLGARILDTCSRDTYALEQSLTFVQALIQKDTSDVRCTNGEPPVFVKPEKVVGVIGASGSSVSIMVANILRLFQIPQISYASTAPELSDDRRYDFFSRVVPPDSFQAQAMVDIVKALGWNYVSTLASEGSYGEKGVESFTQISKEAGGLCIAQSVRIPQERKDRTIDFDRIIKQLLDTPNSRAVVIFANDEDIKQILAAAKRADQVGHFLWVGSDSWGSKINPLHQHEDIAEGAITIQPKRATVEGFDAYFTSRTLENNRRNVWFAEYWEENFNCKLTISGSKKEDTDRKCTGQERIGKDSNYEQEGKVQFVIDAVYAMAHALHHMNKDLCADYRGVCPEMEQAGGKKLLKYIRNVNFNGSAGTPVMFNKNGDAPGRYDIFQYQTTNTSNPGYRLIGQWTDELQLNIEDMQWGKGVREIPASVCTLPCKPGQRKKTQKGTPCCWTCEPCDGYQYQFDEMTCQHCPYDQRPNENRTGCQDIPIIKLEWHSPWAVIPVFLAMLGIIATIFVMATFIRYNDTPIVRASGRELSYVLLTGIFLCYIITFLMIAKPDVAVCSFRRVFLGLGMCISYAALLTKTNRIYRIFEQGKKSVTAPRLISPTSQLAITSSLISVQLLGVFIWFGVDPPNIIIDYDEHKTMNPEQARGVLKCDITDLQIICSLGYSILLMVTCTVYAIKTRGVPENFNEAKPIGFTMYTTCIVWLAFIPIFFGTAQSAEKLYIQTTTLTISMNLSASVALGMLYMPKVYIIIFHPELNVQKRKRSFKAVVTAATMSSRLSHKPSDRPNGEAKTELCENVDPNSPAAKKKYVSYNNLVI

Structure (SMILES)	pEC50 [1]	Activity [5]	Cp [6]	pKi [7]	bioavailability [9]	Cp [10]	Cp [11]	Cp [12]	Cp [13]	AUC [14]	Activity [15]	Cmax [18]	Activity [24]	Activity [25]	Activity [26]	Activity [27]	Activity [28]	Activity [29]	Activity [30]	Activity [31]	other results
N[C@@]1(C(=O)O)C[S+]([O-])[C@H]2[C@H](C(=O)O)[C@H]21 (stereo in doubt; (+)-11)	5.51	98%	3244 ng/mL	9.77	100%	311 ng/mL	726 ng/mL	699 ng/mL	7495 ng/mL	13000 ng·h/mL	98%	7500 ng/mL									concentration at 16 h [2]: 34 ng/mL; Tmax [3]: 0 h; concentration at 8 h [4]: 202 ng/mL; Cmax [8]: 29000 ng/mL; concentration at 24 h [16]: 3 ng/mL; pEC50 [17]: 10.05; Tmax [19]: 0.5 h; ED50 [20]: 2.3 mg/kg; AUC(0-t) at 24 h [21]: 13000 ng·h/mL; Cp [22]: 2895 ng/mL; pEC50 [23]: 8.85
N[C@@]1(C(=O)O)C[S+]([O-])[C@H]2[C@H](C(=O)O)[C@H]21 (stereo in doubt; (-)-10)													inactive	inactive	inactive	inactive	inactive	inactive	inactive	inactive	
N[C@@]1(C(=O)O)C[S+]([O-])[C@H]2[C@H](C(=O)O)[C@H]21 (stereo in doubt; (-)-11)			367 ng/mL			71.8 ng/mL	77 ng/mL	229 ng/mL	325 ng/mL	1100 ng·h/mL		400 ng/mL									Tmax [32]: 1 h; Cp [22]: 258 ng/mL
N[C@@]1(C(=O)O)CC[C@H]2[C@H](C(=O)O)[C@H]21													inactive	inactive	inactive	inactive	inactive	inactive	inactive	inactive	
N[C@@]1(C(=O)O)CS(=O)(=O)[C@H]2[C@H](C(=O)O)[C@H]21 [LY404039]	4.32	91%		7.04	63%						91%	4000 ng/mL	inactive	inactive	inactive	inactive	inactive	inactive	inactive	inactive	concentration at 3 h [33]: > 500 ng/mL; concentration at 1 h [34]: 4000 ng/mL; AUC [35]: 7.2 µg/mL; concentration at 8 h [36]: < 10 ng/mL; Cmax [37]: 7500 ng/mL; AUC(0-t) at 24 h [38]: 7200 ng·h/mL; pEC50 [17]: 7.63; AUC(0-t) at 24 h [39]: 2900 ng·h/mL; Tmax [19]: 1 h; ED50 [20]: 2.5 mg/kg; Tmax [40]: 0 h; pEC50 [23]: 7.32

Source: ChEMBL document CHEMBL1139833, “Synthesis and metabotropic glutamate receptor activity of S-oxidized variants of (-)-4-amino-2-thiabicyclo-[3.1.0]hexane-4,6-dicarboxylate: identification of potent, selective, and orally bioavailable agonists for mGlu2/3 receptors” (J Med Chem, 2007)
